Laboratory results taken from the RNAGym collection of RNA variant scans (doi:10.1126/science.aae0568).
Variants at the floor of the assay were thinned out.

B1: tRNA (parent)
chain: GUUCCGUUGGCGUAAUGGUAACGCGUCUCCCUCCUAAGGAGAAGACUGCGGGUUCGAGUCCCGUACGGAACG

Variants of: B1
Test: yeast fitness relative to wild type (ratio to wild type); higher = fitter; tRNA-Arg(CCU), competitive growth, 37 C, YPD
Method in brief: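 Amplicons of the tRNA-Arg(CCU) gene were sequenced, 100-nucleotide paired-end, from the start population and from each end population of a pooled yeast competition. The competition, in six parallel replicates, lasted 24 hours in YPD at 37°C. Fitness relative to wild type was calculated from changes in genotype frequencies. Genotypes had to have ≥ 100 starting reads, and estimates < 0.5 were set to 0.5.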

Variant | yeast fitness
GUUCCGUUGGCGUAAUGGUAACGCGUCUCUCUCCUGAGGAGAAAACUGCGGGUUCGAGUCGCGUACGGAACG [C30U A36G G44A C61G] | ≤ 0.5
GUUCCGUUGGCGUAAUGGUAACGCGUCUCUCUCCUAAGGAGGAGACUGCGGGUUCGAGUCCCGUACGGAACG [C30U A42G] | 0.8
GUUCCGUUGGCGUAAUGGUAACGCGUCUCUCUCCUAAGGAGUAGACUGCGGGUUCGAGUCCCGUACGGAACG [C30U A42U] | 0.879
GUUCCGUUGGCGUAAUGGUAACGCGUCUCUCUCCUAAGGAGCAGACUGCGGGUUCGAGUCCCGUACGGAACG [C30U A42C] | 0.755
GUUCCGUUGGCGUAAUGGUAACGCGUCUCUCUUCUAAGGAGAAGACUGCGGGUUCGGGUACCGUACGGAACG [C30U C33U A57G C60A] | ≤ 0.5
GUUCCGUUGGCGUAAUGGUAACGCGUCUCUCUGCUAAGGAGAAGAGUGCGGGUUCGAGUCCCGUACGGAACG [C30U C33G C46G] | ≤ 0.5
GUUCCGUUGGCGUAAUGGUAACGCGUCUCUCUCCUACAGAGAAGACUGCGGGUUCGAGUCCCGUACGGAACG [C30U A37C G38A] | ≤ 0.5
GUUCCGUUGGCGUAAUGGUAACGCGUCUCUCUGCUAAGGAGAAGACUGCGGGUUCGAGUCCCGUACGGCACG [C30U C33G A69C] | 0.546
GUUCCGUUGGCGUAAUGGUAACGCGUCUCUUUCCUAAGGACAAGACUGCGGGUUCGAGUCCCGUACGGAACG [C30U C31U G41C] | 0.526
GUUCCGUUGGCGUAAUGGUAACGCGUCUCUCUCCUAAGGAGAUGACUGCGGGUUAGAGUCCCGUACGGAACG [C30U A43U C55A] | ≤ 0.5
GUUCCGUUGGCGUAAUGGUAACGCGUCUCUUUCCUCAGGAGAAGACUGCGGGUUCGAGUCCCGUACGGAACG [C30U C31U A36C] | ≤ 0.5
GUUCCGUUGGCGUAAUGGUAACGCGUCUCUCUCCUAAGGAGCAGACUCCGGGUUCGAGUCCCGUACGGAACG [C30U A42C G48C] | ≤ 0.5
GUUCCGUUGGCGUAAUGGUAACGCGUCUCUCUCCUAAGGAGACGACUGCGGGUUCGAAUCCCGUACGGAACG [C30U A43C G58A] | 0.99
GUUCCGUUGGCGUAAUGGUAACGCGUCUCUCUCCUAAGGAGAAGACUGCGGGUUCGAGUCCCGUGCGGAACG [C30U A65G] | 0.932
GUUCCGUUGGCGUAAUGGUAACGCGUCUCUCUCCUAAGGAGAAGACUGCGGGUUCGAGUCCCGUUCGGAACG [C30U A65U] | 0.876
GUUCCGUUGGCGUAAUGGUAACGCGUCUCUCUCCUAGGAAGAAGACUGCGGGUUCGAGUCCCGUACGGAACG [C30U A37G G39A] | 0.552
GUUCCGUUGGCGUAAUGGUAACGCGUCUCUGUCCUAAGGAGAAGACUGCGGGCUCGAGUCCCGUACGGAACG [C30U C31G U53C] | ≤ 0.5
GUUCCGUUGGCGUAAUGGUAACGCGUCUCUUUCCUAAGGAGAAGACUGCGGGUUCGAGUCCCGUACGGAACG [C30U C31U] | 1.02
GUUCCGUUGGCGUAAUGGUAACGCGUCUCUCUCCUAAGGAGGAGACUGCGGGUUCGAGUGCGGUGCGGAACG [C30U A42G C60G C62G A65G] | ≤ 0.5

Variant | yeast fitness
GUUCCGUUGGCGUAAUGGUAACGCGUCUCUCUCCUAAGGAGAAGACUGCGGGUUCGGGUCCCGUUCGGAACG [C30U A57G A65U] | 0.667
GUUCCGUUGGCGUAAUGGUAACGCGUCUCUUUCCUAAGGAGAAGACUGCGGGUUCGAGUGCCGUACGGAACG [C30U C31U C60G] | ≤ 0.5
GUUCCGUUGGCGUAAUGGUAACGCGUCUCUCUCCUAAGGCGAAGACUGCGGGUUCGAGUCCCCCACGGAACG [C30U A40C G63C U64C] | ≤ 0.5
GUUCCGUUGGCGUAAUGGUAACGCGUCUCUCUCCUAAGGAGGAGACUGCGGCUUCGAGUCCCGUACGGAACG [C30U A42G G52C] | ≤ 0.5
GUUCCGUUGGCGUAAUGGUAACGCGUCUCUCUCCUAGGGAGAAGACUGCGGGUUCGAGUCCCGUACGGACCG [C30U A37G A70C] | 0.59
GUUCCGUUGGCGUAAUGGUAACGCGUCUCUUUCCUAAGGAGAAGCCUGUGGGGUCGAGUCCCGUACGGAACG [C30U C31U A45C C49U U53G] | ≤ 0.5
GUUCCGUUGGCGUAAUGGUAACGCGUCUCUCUCCUAAGGCGAAGACUGCGGGUUCGCGUCCCGUACGGAACG [C30U A40C A57C] | ≤ 0.5
GUUCCGUUGGCGUAAUGGUAACGCGUCUCUCUCCUAAGGAGGAGACUGCGGGUUCGAGUCCAGUACGGAACG [C30U A42G C62A] | ≤ 0.5
GUUCCGUUGGCGUAAUGGUAACGCGUCUCUCUCCUAAGGAGAGGACUGCGGGUUCGAGUCCCGUACGGAACG [C30U A43G] | 0.647
GUUCCGUUGGCGUAAUGGUAACGCGUCUCUCUCCUAAGGAGAAGGCUGCGGGUUCGAAUCCCGUACGGAACG [C30U A45G G58A] | 0.663
GUUCCGUUGGCGUAAUGGUAACGCGUCUCUCUCCUAAGGAGGAGACUGCGGGUUUGAGUCCCGUACGGAACG [C30U A42G C55U] | 0.545
GUUCCGUUGGCGUAAUGGUAACGCGUCUCUCUACUUAGGAGAUGACUGCGGGUCCAAGUCCCGUACGGAACG [C30U C33A A36U A43U U54C G56A] | 0.54
GUUCCGUUGGCGUAAUGGUAACGCGUCUCUCUCCUUGGGAGAAGACUACGGGUUCGAGUCCCGUACGGAGCG [C30U A36U A37G G48A A70G] | ≤ 0.5
GUUCCGUUGGCGUAAUGGUAACGCGUCUCUCUCCUAAGGUGAAGACUGAGGGUUCAUGUCCCGUACGGAACG [C30U A40U C49A G56A A57U] | ≤ 0.5
GUUCCGUUGGCGUAAUGGUAACGCGUCUCUCUCCUAAGGAGACGACUGCGGGUACGAGUCCCGUACGGAACG [C30U A43C U54A] | 0.611
GUUCCGUUGGCGUAAUGGUAACGCGUCUCUCUCCUACGGAGAAGACUGCGGGUUCGAGUCCCGUAUGGAACG [C30U A37C C66U] | ≤ 0.5
GUUCCGUUGGCGUAAUGGUAACGCGUCUCUCUACUAAGGAGAAGACUGCGGGUUCCAGUCCCGUACGGACCG [C30U C33A G56C A70C] | ≤ 0.5
GUUCCGUUGGCGUAAUGGUAACGCGUCUCUAUCCUAAGGAGAAGACUGCGGGUGCGAGUCCCGUACGGAACG [C30U C31A U54G] | 0.549
